Reference: ChEMBL document CHEMBL3632541, “Synthesis, antileishmanial activity and cytotoxicity of 2,3-diaryl- and 2,3,8-trisubstituted imidazo[1,2-a]pyrazines” (Eur J Med Chem, 2015)
pIC50: −log10 of the molar value. Values after ≈ are worked out from the molar mass of the structure shown. Active and inactive are the calls of the source. The calls are words filed in the database; no cut-off is given here.

How the values were obtained:
Leishmania major [1] = assay: Antileishmanial activity against promastigote form of Leishmania major MHOM/IL/81/BNI after 96 hrs by spectrofluorimetric micromethod; format: functional, organism-based
[2] = Cytotoxicity against BALB/c mouse peritoneal macrophages assessed as cell viability after 48 hrs by trypan blue dye exclusion method; format: cell-based; conditions: Peritoneal macrophage cell
[3] = Therapeutic index, ratio of IC50 for BALB/c mouse peritoneal macrophages to IC50 for promastigote form of Leishmania major (MHOM/IL/81/BNI); conditions: read-out: Ratio IC50
[4] = Cytotoxicity against BALB/c mouse 3T3 clone A31 cells after 48 hrs by SRB assay method; format: cell-based; conditions: A31, 48 h
Procedure, shortened: (§1)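 Cells plated in growth medium and allowed to attach 24 h (37 °C, 5% CO₂). Time-zero plate fixed with TCA. Serial 4-fold dilutions added for 48 h. Cells fixed with cold TCA, stained with 0.2% SRB, dye solubilized in 10 mM Tris pH 10.5, absorbance read at 510 nm. GI50 is 50% absorbance reduction versus solvent controls, by linear regression. K562 counted by Coulter counter instead. 5-FU reference.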

[5] = Therapeutic index, ratio of IC50 for BALB/c mouse 3T3 clone A31 cells to IC50 for promastigote form of Leishmania major (MHOM/IL/81/BNI); format: cell-based; conditions: read-out: Ratio IC50
[6] = Inhibition of native porcine brain CK1 delta/epsilon using RRKHAAIGpSAYSITA as substrate and [gamma-33P]ATP after 30 mins by scintillation counting; set-up: species or system Sus scrofa
Procedure, shortened: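 Native porcine brain CK1δ/ε, in threefold-diluted buffer A (25 mM Mops pH 7.2, 15 mM MgCl₂, 5 mM EGTA, 1 mM DTT, phosphatase inhibitors). 25 μM CKS peptide substrate, 15 μM [γ-³³P]ATP, 30 min at 30 °C. Stopped on P81 paper, washed in 1% phosphoric acid, counted by scintillation. Blank subtracted; activity as % of the no-inhibitor value; DMSO controls.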

[7] = Inhibition of Leishmania major CK1.2 using RRKHAAIGpSAYSITA as substrate and [gamma-33P]ATP after 30 mins by scintillation counting
Procedure, shortened: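 Recombinant His-tagged L. major CK1.2 from E. coli, purified on cobalt beads. Assayed as for the porcine enzyme: CKS peptide substrate, 15 μM [γ-³³P]ATP, 30 min at 30 °C, P81 capture and scintillation counting. Activity as % of the no-inhibitor value.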

[8] = Cytotoxicity against human H460 cells assessed as growth inhibition after 48 hrs by SRB assay method; format: cell-based, NCI-H460; procedure, shortened: as §1
[9] = Cytotoxicity against human HuTu 80 cells assessed as growth inhibition after 48 hrs by SRB assay method; format: cell-based, HuTu80; procedure, shortened: as §1
[10] = Cytotoxicity against human DU145 cells assessed as growth inhibition after 48 hrs by SRB assay method; format: cell-based, DU-145; procedure, shortened: as §1
[11] = Cytotoxicity against human MCF7 cells assessed as growth inhibition after 48 hrs by SRB assay method; format: cell-based; procedure, shortened: as §1
[12] = Cytotoxicity against human M14 cells assessed as growth inhibition after 48 hrs by SRB assay method; format: cell-based; procedure, shortened: as §1
[13] = Cytotoxicity against human HT-29 cells assessed as growth inhibition after 48 hrs by SRB assay method; format: cell-based; procedure, shortened: as §1
[14] = Cytotoxicity against human K562 cells assessed as growth inhibition after 48 hrs by Coulter counter cell counting
Leishmania major [15] = assay: Antileishmanial activity against amastigote form of Leishmania major MHOM/IL/81/BNI amastigote in Balb/c mouse peritoneal macrophages after 4 days by May-Grunwald-Giemsa staining-based microscopic analysis; format: functional, organism-based; conditions: 96 h
Procedure, shortened: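 Peritoneal macrophages from Balb/c mice, 1.5 10⁵ cell/mL in RPMI 1640 + 15% FBS, left 24 h on glass slides (37 °C, 5% CO₂), then infected 24 h with stationary-phase promastigotes (1.5 × 10⁶/mL). Washed cultures exposed to 100, 10, 1 and 0.1 µM for 4 days. Fixed with methanol, Giemsa-stained. Amastigotes counted in 100 macrophages per duplicate well; IC50 from amastigotes/macrophage. Done twice.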

[16] = Therapeutic index, ratio of IC50 for BALB/c mouse peritoneal macrophages to IC50 for amastigote form of Leishmania major (MHOM/IL/81/BNI) in BALB/c mouse peritoneal macrophages; conditions: read-out: Ratio IC50
Leishmania amazonensis = assay: Antileishmanial activity against axenic amastigote stage of Leishmania amazonensis MHOM/BR/76/LTB-012 by MTT method; format: functional, organism-based
Procedure, shortened: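 Axenic amastigotes, grown in MAA/20 medium at 32 ± 1 °C. IC50 by MTT micromethod; compounds from 10 mM DMSO stocks, DMSO ≤1% final.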

SMILES | pIC50 (Leishmania major [1]) | pIC50 [2] | selectivity ratio [3] | pIC50 [4] | selectivity ratio [5] | pIC50 [6] | pIC50 [7] | GI50 at 48 h [8] | GI50 at 48 h [9] | GI50 at 48 h [10] | GI50 at 48 h [11] | GI50 at 48 h [12] | GI50 at 48 h [13] | GI50 at 48 h [14] | pIC50 (Leishmania major [15]) | selectivity ratio [16] | Activity (Leishmania amazonensis)
Ic1c(-c2ccccc2)nc2c(NCCN3CCOCC3)nccn12 | 4.97 | 4.50 | 3 | 3.63 | 22.3 | < 5.00 | < 5.00 | 121 µg/mL (≈ 269 µM) | 33 µg/mL (≈ 73.4 µM) | 47 µg/mL (≈ 105 µM) | 29 µg/mL (≈ 64.5 µM) | 179 µg/mL (≈ 398 µM) | 22 µg/mL (≈ 49 µM) | 18 µg/mL (≈ 40.1 µM) |  |  | 
CN(C)c1nccn2c(I)c(-c3ccc(F)cc3)nc12 | < 4.00 |  |  | 4.00 |  | < 5.00 | < 5.00 | 25 µg/mL (≈ 65.4 µM) | 22 µg/mL (≈ 57.6 µM) | 40 µg/mL (≈ 105 µM) | 3 µg/mL (≈ 7.85 µM) | > 125 µg/mL | > 125 µg/mL | > 125 µg/mL |  |  | 
Fc1ccc(-c2nc3c(NCCN4CCOCC4)nccn3c2-c2ccncc2)cc1 | 4.78 | 4.39 | 2.4 | 4.32 | 2.9 | 5.57 | 6.21 | 20 µg/mL (≈ 47.8 µM) | 28 µg/mL (≈ 66.9 µM) | 39 µg/mL (≈ 93.2 µM) | 19 µg/mL (≈ 45.4 µM) | 36 µg/mL (≈ 86 µM) | 27 µg/mL (≈ 64.5 µM) | 21 µg/mL (≈ 50.2 µM) |  |  | 
CN(C)c1nccn2c(-c3ccncc3)c(-c3ccccc3)nc12 | 4.50 | 3.84 | 4.6 | 3.81 | 5 | 5.62 | 6.32 | 70 µg/mL (≈ 222 µM) | 50 µg/mL (≈ 159 µM) | 90 µg/mL (≈ 285 µM) | 32 µg/mL (≈ 101 µM) | 84 µg/mL (≈ 266 µM) | 56 µg/mL (≈ 178 µM) | 48 µg/mL (≈ 152 µM) | 5.03 | 15.3 | inactive
c1ccc(-c2nc3cnccn3c2-c2ccncc2)cc1 | 4.70 | 3.81 | 7.7 |  |  | 5.48 | 5.89 |  |  |  |  |  |  |  | 5.57 | 57 | inactive
CN(C)CCNc1nccn2c(-c3ccncc3)c(-c3ccccc3)nc12 | 4.16 | 4.19 | 0.9 | 4.06 | 1.3 | 5.80 | 6.29 | 40 µg/mL (≈ 112 µM) | 32 µg/mL (≈ 89.3 µM) | 47 µg/mL (≈ 131 µM) | 6 µg/mL (≈ 16.7 µM) | 27 µg/mL (≈ 75.3 µM) | 6 µg/mL (≈ 16.7 µM) | 15 µg/mL (≈ 41.8 µM) |  |  | 
COc1ccc(-c2c(-c3ccccc3)nc3cnccn23)cc1 | 4.76 | 4.22 | 3.5 |  |  |  | < 5.00 |  |  |  |  |  |  |  |  |  | 
CN(C)c1nccn2c(-c3ccncc3)c(-c3ccc(F)cc3)nc12 | 5.19 | 4.38 | 6.6 | < 3.43 | > 58.6 | 5.68 | 6.00 | > 125 µg/mL | 77 µg/mL (≈ 231 µM) | > 125 µg/mL | 52 µg/mL (≈ 156 µM) | > 125 µg/mL | > 125 µg/mL | > 125 µg/mL | 6.10 | 52.5 | inactive
O=[N+]([O-])c1ccc(-c2c(-c3ccccc3)nc3cnccn23)cc1 | 4.56 | 3.94 | 4.2 |  |  |  | < 5.00 |  |  |  |  |  |  |  |  |  | 
CN(C)CCNc1nccn2c(I)c(-c3ccc(F)cc3)nc12 | 4.61 | 4.47 | 1.4 | 4.73 | 0.8 | < 5.00 | < 5.00 | 9 µg/mL (≈ 21.2 µM) | 6 µg/mL (≈ 14.1 µM) | 13 µg/mL (≈ 30.6 µM) | 5 µg/mL (≈ 11.8 µM) | 4 µg/mL (≈ 9.41 µM) | 4 µg/mL (≈ 9.41 µM) | 43 µg/mL (≈ 101 µM) |  |  | 
c1ccc(-c2nc3c(NCCN4CCOCC4)nccn3c2-c2ccncc2)cc1 | 4.63 | 4.29 | 2.2 |  |  | 5.48 | 5.62 |  |  |  |  |  |  |  |  |  | 
CN(C)CCNc1nccn2c(-c3ccncc3)c(-c3ccc(F)cc3)nc12 | 4.45 | 4.24 | 1.6 | 4.00 | 2.9 | 5.80 | 6.28 | 34 µg/mL (≈ 90.3 µM) | 24 µg/mL (≈ 63.8 µM) | 52 µg/mL (≈ 138 µM) | 8 µg/mL (≈ 21.3 µM) | 19 µg/mL (≈ 50.5 µM) | 8 µg/mL (≈ 21.3 µM) | 14 µg/mL (≈ 37.2 µM) |  |  | 
N=C(N)c1ccc(OCCCCCOc2ccc(C(=N)N)cc2)cc1 [PENTAMIDINE] | 5.34 | 3.82 | 33.2 |  |  |  |  |  |  |  |  |  |  |  | 5.52 | 50.9 | 
CCOC(=O)c1ccc(-c2c(-c3ccccc3)nc3cnccn23)cc1 | 4.76 | 4.30 | 2.9 |  |  |  | < 5.00 |  |  |  |  |  |  |  |  |  | 
Clc1cc(Cl)cc(-c2c(-c3ccccc3)nc3cnccn23)c1 | 4.99 | 4.45 | 3.4 |  |  |  | < 5.00 |  |  |  |  |  |  |  |  |  | 
Fc1ccc(-c2nc3c(NCCN4CCOCC4)nccn3c2I)cc1 | 5.55 | 4.03 | 33.3 | < 3.57 | > 95.6 | < 5.00 | < 5.00 | > 125 µg/mL | 73 µg/mL (≈ 156 µM) | > 125 µg/mL | > 125 µg/mL | > 125 µg/mL | > 125 µg/mL | > 125 µg/mL | 6.70 | 466 | inactive
Clc1cccc(-c2c(-c3ccccc3)nc3cnccn23)c1 | 4.84 | 4.29 | 3.5 |  |  |  |  |  |  |  |  |  |  |  |  |  | 
CN(C)c1nccn2c(I)c(-c3ccccc3)nc12 | 5.17 | 4.53 | 4.3 | 4.45 | 5.3 | < 5.00 | < 5.00 | 47 µg/mL (≈ 129 µM) | 44 µg/mL (≈ 121 µM) | 39 µg/mL (≈ 107 µM) | 3 µg/mL (≈ 8.24 µM) | > 125 µg/mL | 38 µg/mL (≈ 104 µM) | 16 µg/mL (≈ 43.9 µM) |  |  | 
O=c1[nH]cc(F)c(=O)[nH]1 [FLUOROURACIL] |  |  |  |  |  |  |  | 0.3 µg/mL (≈ 2.31 µM) | 0.4 µg/mL (≈ 3.08 µM) | 1 µg/mL (≈ 7.69 µM) | 0.3 µg/mL (≈ 2.31 µM) | 0.7 µg/mL (≈ 5.38 µM) | 0.4 µg/mL (≈ 3.08 µM) | 0.9 µg/mL (≈ 6.92 µM) |  |  | 
CN(C)CCNc1nccn2c(I)c(-c3ccccc3)nc12 | 4.62 | 4.16 | 2.8 | 4.50 | 1.3 | < 5.00 | < 5.00 | 13 µg/mL (≈ 31.9 µM) | 12 µg/mL (≈ 29.5 µM) | 20 µg/mL (≈ 49.1 µM) | 9 µg/mL (≈ 22.1 µM) | 4 µg/mL (≈ 9.82 µM) | 4 µg/mL (≈ 9.82 µM) | 5 µg/mL (≈ 12.3 µM) |  |  | 
c1ccc(-c2nc3cnccn3c2-c2ccccc2)cc1 | 4.58 | 4.38 | 1.6 |  |  |  | < 5.00 |  |  |  |  |  |  |  |  |  | 
